Here are results for 96 compounds from ChEMBL document CHEMBL4513216, “Probing the Open Global Health Chemical Diversity Library for Multistage-Active Starting Points for Next-Generation Antimalarials” (ACS Infect Dis, 2020).

Each structure is given as a SMILES string.

The data set can be described thus: Toxicity liver stage against HepG2, at 10uM. The class given is cell-based. Also noted: test concentration 10 uM, cell line HepG2-A16-CD81EGFP. The following applies: human, HepG2-A16-CD81EGFP cells; read-out: INHIBITION
In a few lines:
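Uninfected HepG2-A16-CD81EGFP cells, 3 × 10^3 per well, 1536-well, plated on prespotted compound at 10 μM final, parasite-free screening media added to match infected plates; puromycin 10 μM positive, DMSO 0.5% negative; run in parallel with 48 h PbLuc assay at 37 °C, 5% CO2; viability by CellTiter-Glo luminescence, normalized to controls.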
On to `CC(C)CN1C[C@@H]2OCC(=O)N(Cc3nccn3C)[C@@H]2C1`, for which the cytotoxicity at 10 µM amounted to 0.174%.
The figure for `O[C@@H]1C[C@@H](c2nc(-c3ccccc3)no2)N(Cc2cccnc2)C1` is 3.69%.
The figure for `CC(=O)N1CCC(N2CCOC[C@H]2c2nc(-c3ccccc3)c[nH]2)CC1` is 1.74%; for `COC(=O)[C@@H]1Cc2ncn(C)c2CN1S(=O)(=O)c1ccc(C)cc1` it is 2.08%.
The result for `Cc1nnc([C@H]2CCN(CCCc3ccccc3)C2)o1` reads 2.87%; that for `O=C(NC[C@@H]1CCCO1)c1cccnc1N1CCCC1c1ccccc1` (stereo partly specified), 3.95%.
Turning to `CN1CC[C@H](N(Cc2ccccc2)C2COC2)C[C@H](O)C1`, the cytotoxicity at 10 µM amounted to 4.27%.
For the compound `CC(C)CN1CC(O)CN(C(=O)c2cccc(C(F)(F)F)c2)CC1=O` (stereo unspecified), the cytotoxicity at 10 µM was -7.08%.
For `COCCCN(Cc1ccccn1)S(=O)(=O)c1ccc(OC)cc1`, the cytotoxicity at 10 µM was 5.85%.
The figure for `O=C(NCCN1CCOCC1)c1nc2ccccc2c(=O)[nH]1` is 11.3%.
The figure for `Cc1nn(C)c2nc(C(C)C)cc(C(=O)Nc3n[nH]c(C4CC4)n3)c12` is -4.38%; for `O=C1CC(NS(=O)(=O)c2ccc(Cl)cc2)CN1` (stereo unspecified) it is 6.66%.
The figure for `CS(=O)(=O)C1CCN(S(=O)(=O)Cc2cccc(F)c2)CC1` is -19.1%; for `O=C(Cc1cccs1)NCC1Cn2nnc(-c3ccoc3)c2CO1` (stereo unspecified) it is 6.06%; for `CCN1C(=O)CC[C@@H]2[C@H]1CCN2S(=O)(=O)Cc1ccc(C)cc1` it is 0.0218%.
Regarding `CN(Cc1cn2c(n1)CN(C(=O)C1CCCO1)CC2)Cc1ccco1` (stereo unspecified), the cytotoxicity at 10 µM was 8.24%.
The result for `O=C(NCC1CC1)C1CN(C(=O)c2ccco2)CC12CCOCC2` (stereo unspecified) reads 6.61%.
The figure for `Cn1cnnc1S(=O)(=O)C1CCN(S(=O)(=O)C2CC2)CC1` is -9.99%; for `Cc1c(-c2cc(-c3cnn(C)c3C)n(CC(=O)NC3CC3)n2)cnn1C` it is 9.26%; for `CCn1nc(C)c2c1cnn2CC(=O)Nc1ccc(OC)cc1C` it is -80.1%.
The result for `Cn1ncc(C(=O)O)c1C(=O)Nc1nc2ccccc2s1` reads 7.9%; that for `Cn1nc(C2CCN(C(=O)c3cnccn3)C2)cc1CCO` (stereo unspecified), 9.95%; that for `O=C(CCc1cccnc1)N1CCCCC1c1ccn2ccnc2n1` (stereo unspecified), -4.28%.
With `CNc1cncc(C2CCCN2Cc2cccc(C)n2)n1` (stereo unspecified), the cytotoxicity at 10 µM was -8.3%.
Regarding `CO[C@H]1CCN(C(=O)c2ccc3oc(C)cc3c2)C[C@@]12CCCO2`, the cytotoxicity at 10 µM came out at 25.9%.
Turning to `CC(=O)N1CCN([C@@H]2CCC[C@@H](N(C)C(=O)C3CC3)[C@H]2O)CC1`, the cytotoxicity at 10 µM was -5.97%.
For `CC1CCCN(S(=O)(=O)NCCCn2ccc3ccccc32)C1` (stereo unspecified), the cytotoxicity at 10 µM was 13.6%.
The figure for `CC(NCc1cccc(NC(=O)C2CCCCC2)c1)c1cnn(C)c1` (stereo unspecified) is -0.26%; for `Cc1ccc(-c2cc(C(=O)NCC3CCOC3)n[nH]2)s1` (stereo unspecified) it is -4.09%; for `Cc1nc(CC2CCCN(Cc3nc4ccccc4c(=O)[nH]3)C2)no1` (stereo unspecified) it is -44%.
On to `Cc1cnc(C(=O)N2CCC(COCc3ccccc3)C2)cn1` (stereo unspecified), for which the cytotoxicity at 10 µM was determined as 7.54%.
As for `CC(C)(C)c1nc(CC(=O)NCCC(=O)Nc2ccncc2)cs1`, the cytotoxicity at 10 µM came to 12.8%.
The result for `O=C(c1ccccc1O)N1CCn2c(nnc2C(F)(F)F)C1` reads 14.6%; that for `Cc1cn2c(CN(C)C(=O)c3nccnc3N)c(C)nc2s1`, -4.12%; that for `Cc1noc(CCCC(=O)N2CCN(C)CC2c2ccccc2)n1` (stereo unspecified), -6.73%.
The result for `COc1cccc(C(=O)NCc2ccccc2S(=O)(=O)N(C)C)c1` reads -5.52%.
In the case of `COc1cccc(C2CCCN2C(=O)NCCCn2cccn2)c1` (stereo unspecified), the cytotoxicity at 10 µM stood at 15.5%.
The figure for `CC(C)COc1cncc(NC(CO)c2ccco2)n1` (stereo unspecified) is -5.08%.
As for `COCc1noc(C2(c3ccc(Cl)cc3)CCOCC2)n1`, the cytotoxicity at 10 µM worked out at 1.86%.
The result for `Cc1cc2n(n1)CC(CNC1CCN(CCc3ccccc3)CC1)CN2` (stereo unspecified) reads 2.7%.
The figure for `c1ccc(-c2noc(CNC3CCCN(c4cccnn4)C3)n2)nc1` (stereo unspecified) is 4.86%; for `CCNC(=O)N(CCCO)C1CCCc2ccccc21` (stereo unspecified) it is -11%; for `CCc1nc(C(=O)N2CCN(CCc3ccc(OC)cc3)CC2)c[nH]1` it is -9.56%.
The result for `COc1cc2c(cc1OC)S(=O)(=O)N(Cc1ccc(C)cc1)C2=O` reads 8.74%; that for `CC(=O)Nc1ccc(/C=C/c2ncc(C(=O)O)s2)cc1`, -3.54%.
As to `CCc1nc(Cn2c(=O)n(C)c3ccccc32)no1`, the cytotoxicity at 10 µM is -45.1%.
In the case of `CC1CCCN(C(=O)c2ncncc2Cl)C1` (stereo unspecified), the cytotoxicity at 10 µM worked out at 8.43%.
The result for `Cc1cc(CNCCNS(C)(=O)=O)sc1Br` reads -4.6%; that for `CCOCC(=O)Nc1nccn1Cc1ccc(Br)cc1`, -44.8%; that for `CCC1(CNCc2ncc[nH]2)CCCC1`, -3.09%.
The result for `Cc1cccc(CNc2nnc(C(C)C)o2)c1` reads 12.2%; that for `Cc1cnc(C(=O)N2C[C@H](N3CCOCC3)[C@@H]3OCCC[C@@H]32)cn1`, -107%; that for `CCOC1COC2(CCN(S(=O)(=O)c3ccc(F)cc3)CC2)C1` (stereo unspecified), -109%.
The result for `COCCN1C[C@H]2[C@@H](C1)N(C(=O)COc1ccccc1)CC[C@H]2OC` reads -1.34%; that for `CNc1nc2c(s1)C(=O)CN(C(=O)[C@@H](N)Cc1cccc(OC)c1)C2`, -4.08%; that for `CC(C)[C@H](NS(C)(=O)=O)C(=O)NCc1cc(-c2cccc(Cl)c2)nn1C`, -5.47%.
In the case of `C=C(C)COc1cccc(CN(C)C(C)c2nccs2)c1` (stereo unspecified), the cytotoxicity at 10 µM is -49.2%.
Regarding `CC(=O)N1C[C@H]2CNC[C@@]2(C(=O)NCCNc2ccncc2C)C1`, the cytotoxicity at 10 µM was -6.4%.
The result for `OC1(CN2CCCC2)CCCN(Cc2cnc(-c3ccccc3)nc2)C1` (stereo unspecified) reads -11.9%.
The figure for `CN(Cc1cnn(C)c1)C1CCN(c2cccc(-c3cscn3)c2)CC1` is -0.724%; for `CC(C)C1CN(S(=O)(=O)C2CC2)CCCN1Cc1ccc(F)cc1` (stereo unspecified) it is 7.01%; for `CCCn1cc(C(=O)NCCc2ccncc2)c(C)n1` it is 11.2%.
As to `CN(C)C(C(=O)N1CC(Oc2ccccc2F)C1)c1ccccc1F` (stereo unspecified), the cytotoxicity at 10 µM is -0.598%.
Consider `NC(=O)CN1CC2(CCC1=O)CCN(Cc1ccc(Cl)c(F)c1)CC2`, for which the cytotoxicity at 10 µM was -5%.
The result for `CCNc1ccnc(NC2CCN(C(=O)c3ccc(C)cc3)CC2)n1` reads 5.09%.
The result for `COc1ccc(OC)c(-n2cnnc2CN)c1` reads -4.4%; that for `COc1ccccc1OCCCc1cc(C#N)ccn1`, -11.5%.
Turning to `CC(=O)Nc1ccc(CNC(=O)CNCc2nnc(C)o2)cc1`, the cytotoxicity at 10 µM stood at 10.7%.
The result for `CCc1n[nH]c(C(=O)N2CCCC3(CN(C)C(=O)O3)C2)c1C` (stereo unspecified) reads -44.7%.
The figure for `Clc1ccc(C2NCCc3cc4c(cc32)OCCO4)cc1` (stereo unspecified) is -16.3%.
The result for `O=C1NCC2(CCCN(CCc3ccccc3)C2)Oc2ccccc21` (stereo unspecified) reads 2.93%; that for `Cc1cccc(N2CCN(C(=O)CCc3c(C)noc3Cl)CC2)c1`, -9.73%.
With `CCc1noc(C)c1C(=O)N1CCCC1Cn1cccn1` (stereo unspecified), the cytotoxicity at 10 µM was -3.04%.
With `O=C1COc2cc(C(=O)NS(=O)(=O)c3ccc(F)cc3)ccc2N1`, the cytotoxicity at 10 µM was -8.47%.
The figure for `CCN(CC1CCOC1)C(=O)c1ccccc1S(C)(=O)=O` (stereo unspecified) is -0.945%; for `Cc1csc(N2CCN(CC(=O)NC3CCOCC3)CC2C)n1` (stereo unspecified) it is -7.13%; for `CC(C)n1cc(CN2CCCN(C(=O)COC3CCCC3)CC2)cn1` it is -15.5%.
With `CCc1nnc2n1CCN(CC(=O)Nc1cc(C)nn1C)C2`, the cytotoxicity at 10 µM is 6.98%.
The result for `CCN(Cc1ccc2c(c1)OCCO2)C(=O)NC(C)Cn1cccn1` (stereo unspecified) reads -10.6%; that for `COc1cc(CNc2cc(N3CCCC3CO)ncn2)ccn1` (stereo unspecified), -28.5%; that for `O=C1NCC(C(=O)Nc2ncc(Cc3ccccc3)s2)N1` (stereo unspecified), 5.92%.
Take `CC(C(=O)NCc1ccc(N2CCCC2)nc1)S(C)(=O)=O` (stereo unspecified): the cytotoxicity at 10 µM was -13.4%.
On to `COc1ccc(CCCNCc2c(C)nn(C)c2N(C)C)cc1OC`, for which the cytotoxicity at 10 µM was -19.2%.
In the case of `c1cnn(CC2CN(Cc3nc(-c4ccoc4)no3)CCO2)c1` (stereo unspecified), the cytotoxicity at 10 µM was -23.8%.
Turning to `Cc1cc(C)n(C2CN(CC(O)c3ccc4c(c3)OCO4)C2)n1` (stereo unspecified), the cytotoxicity at 10 µM is -15.7%.
On to `Cn1cc(C2CCCN2CCCc2nc(-c3cccs3)no2)cn1` (stereo unspecified), for which the cytotoxicity at 10 µM is -6.88%.
Turning to `Cc1cc(C(=O)NCc2cccnc2OC(C)C)no1`, the cytotoxicity at 10 µM was -7.37%.
The result for `Cc1ccc(CN2CC[C@H]3CO[C@H](CN4CCN(C)CC4)[C@H]3C2)o1` reads -118%; that for `Cn1nccc1-c1nnn2c1COCC(CNC1CCOCC1)C2` (stereo unspecified), -103%; that for `Cn1cncc1CNC1CC2(CCN(CC3CC3)CC2)c2ccccc21` (stereo unspecified), 0.565%.
The figure for `Cc1ccc(Oc2cc(CN)ccn2)cc1C` is -0.578%; for `NCC1[C@H]2CN(Cc3ccccc3F)C[C@@H]12` (stereo partly specified) it is -7.52%; for `CS(=O)(=O)N1CCOCC2(CN(Cc3nccs3)CCO2)C1` (stereo unspecified) it is 7.49%.
The figure for `CCS(=O)(=O)N1CCC2(CC1)CN(c1cccnc1)C(=O)CO2` is -109%; for `CC(C)N(C)Cc1cncc2c1CCN(C(=O)c1ccccc1F)C2` it is 2.35%; for `CCc1ccc(NC(=O)N2C[C@@H]3C[C@H](C(=O)N4CCCC4)[C@H](C2)O3)cc1` it is -6.71%.
